≈ marks a conversion by molar mass, not a printed value. Calls of active or inactive are those of the source. The rule behind the calls is not given here.
Tests used:
Aspergillus nidulans = assay: Antifungal activity against Aspergillus nidulans ATCC 38163 after 48 hrs by microbroth dilution method; assay type: functional; conditions: ATCC 38163, 48 h
Procedure, shortened: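 Filamentous fungus MIC by broth microdilution, run in duplicate. All compounds are read as MIC-0 (complete inhibition).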

[1] = Hemolytic activity against mouse RBC at 100 to 500 ug/ml after 60 mins; assay type: ADME, cell-based; conditions: erythrocyte, 1 h
Candida albicans [2] = assay: Antifungal activity against azole-resistant Candida albicans MYA-1003 after 48 hrs by microbroth dilution method; assay type: functional; conditions: MYA-1003, 48 h
Procedure, shortened: (§1)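 Yeast MIC by broth microdilution, run in duplicate. The aminoglycoside compounds are read as MIC-0 (complete inhibition). Azoles are read as MIC-2 (50% inhibition).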

[3] = Activity of AAC(3)-4 (unknown origin) assessed as compound acetylation activity by Ellman's method
[4] = Activity of AAC(6')-1e/APH(2'')-1a (unknown origin) assessed as compound acetylation activity by Ellman's method
Serratia marcescens = assay: Activity of Serratia marcescens AAC(6')-2d assessed as compound acetylation activity by Ellman's method
Enterobacter cloacae = assay: Antibacterial activity against Enterobacter cloacae ATCC 13047 by microdilution method; assay type: functional
Procedure, shortened: (§2)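 Broth microdilution MIC against the named bacterial strain, reported in μg/mL; each determination run at least in duplicate.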

Staphylococcus aureus [5] = assay: Antibacterial activity against methicillin-resistant Staphylococcus aureus by microdilution method; assay type: functional
Procedure, shortened: (§3)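 Broth microdilution MIC, in μg/mL, against a panel of Gram-positive and Gram-negative strains. Run at least in duplicate.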

Bacillus subtilis = assay: Antibacterial activity against Bacillus subtilis 168 by microdilution method; assay type: functional; conditions: subsp. subtilis str. 168; procedure, shortened: as §2
Pseudomonas aeruginosa = assay: Antibacterial activity against Pseudomonas aeruginosa ATCC 27853 by microdilution method; assay type: functional; procedure, shortened: as §2
Acinetobacter baumannii = assay: Antibacterial activity against Acinetobacter baumannii ATCC 19606 by microdilution method; assay type: functional; procedure, shortened: as §2
Escherichia coli = assay: Antibacterial activity against Escherichia coli MC1061 by microdilution method; assay type: functional; procedure, shortened: as §3
[6] = test system: Staphylococcus epidermidis; assay: Antibacterial activity against Staphylococcus epidermidis ATCC 12228 by microdilution method; assay type: functional; procedure, shortened: as §2
Candida albicans [7] = assay: Antifungal activity against azole-susceptible Candida albicans ATCC MYA-2310 after 48 hrs by microbroth dilution method; assay type: functional; conditions: ATCC MYA-2310, 48 h; procedure, shortened: as §1
Staphylococcus aureus [8] = assay: Antibacterial activity against Staphylococcus aureus NRS22 (USA 600) by microdilution method; assay type: functional; procedure, shortened: as §2
Candida albicans [9] = assay: Antifungal activity against azole-resistant Candida albicans ATCC 90819 after 48 hrs by microbroth dilution method; assay type: functional; conditions: ATCC 90819, 48 h; procedure, shortened: as §1
Enterococcus = assay: Antibacterial activity against vancomycin-resistant Enterococcus by microdilution method; assay type: functional; procedure, shortened: as §3
[10] = test system: Mycobacterium tuberculosis; assay: Activity of Mycobacterium tuberculosis Eis assessed as compound acetylation activity by Ellman's method
A549 = assay: Cytotoxicity against human A549 cells after 24 hrs by resazurin assay; assay type: cell-based; conditions: human, a549, 24 h
Staphylococcus aureus [11] = assay: Antibacterial activity against Staphylococcus aureus ATCC 29213 by microdilution method; assay type: functional; procedure, shortened: as §2
Listeria monocytogenes = assay: Antibacterial activity against Listeria monocytogenes ATCC 19115 by microdilution method; assay type: functional; procedure, shortened: as §2
[12] = test system: Mycolicibacterium smegmatis; assay: Antibacterial activity against Mycobacterium smegmatis MC2 155 by microdilution method; assay type: functional; conditions: str. MC2 155; procedure, shortened: as §3
[13] = Cytotoxicity against human BEAS2B cells after 24 hrs by resazurin assay; assay type: cell-based, BEAS-2B; conditions: human, beas-2b
[14] = test system: Mycobacterium tuberculosis; assay: Activity of Mycobacterium tuberculosis AAC(2')-1c assessed as compound acetylation activity by Ellman's method
Staphylococcus aureus [15] = assay: Antibacterial activity against Staphylococcus aureus NRS385 (USA 300) by microdilution method; assay type: functional; procedure, shortened: as §3
Klebsiella pneumoniae = assay: Antibacterial activity against Klebsiella pneumoniae ATCC 27736 by microdilution method; assay type: functional; procedure, shortened: as §2
Candida albicans [16] = assay: Antifungal activity against azole-resistant Candida albicans MYA-1237 after 48 hrs by microbroth dilution method; assay type: functional; conditions: MYA-1237, 48 h; procedure, shortened: as §1
Candida albicans [17] = assay: Antifungal activity against azole-resistant Candida albicans ATCC 64124 after 48 hrs by microbroth dilution method; assay type: functional; conditions: ATCC 64124, 48 h; procedure, shortened: as §1
Staphylococcus aureus [18] = assay: Antibacterial activity against Staphylococcus aureus NRS382 (USA 100) by microdilution method; assay type: functional; procedure, shortened: as §2
Staphylococcus aureus [19] = assay: Antibacterial activity against Staphylococcus aureus NRS383 (USA 200) by microdilution method; assay type: functional; procedure, shortened: as §2
Salmonella enterica = assay: Antibacterial activity against Salmonella enterica ATCC 14028 by microdilution method; assay type: functional; procedure, shortened: as §2
Candida albicans [20] = assay: Antifungal activity against azole-susceptible Candida albicans ATCC MYA-2876 after 48 hrs by microbroth dilution method; assay type: functional; conditions: ATCC MYA-2876, 48 h; procedure, shortened: as §1
[21] = test system: Bacillus subtilis subsp. subtilis str. 168; assay: Activity of Bacillus subtilis 168 APH(2'')-1a assessed as compound phosphorylation activity by Ellman's method
Candida albicans [22] = assay: Antifungal activity against azole-resistant Candida albicans ATCC 10231 after 48 hrs by microbroth dilution method; assay type: functional; conditions: ATCC 10231, 48 h; procedure, shortened: as §1

Structure (SMILES)	MIC (Aspergillus nidulans)	Activity [1]	MIC (Candida albicans [2])	Activity [3]	Activity [4]	Activity (Serratia marcescens)	MIC (Enterobacter cloacae)	MIC (Bacillus subtilis)	MIC (Acinetobacter baumannii)	MIC (Escherichia coli)	MIC [6]	MIC (Candida albicans [7])	MIC (Candida albicans [9])	Activity [10]	Activity (A549)	MIC (Staphylococcus aureus [11])	MIC (Listeria monocytogenes)	MIC [12]	Activity [13]	Activity [14]	other results
CCCCCCCCCCCCSC[C@H]1O[C@H](O[C@@H]2[C@@H](O)[C@H](O[C@H]3O[C@H](CN)[C@@H](O)C[C@H]3N)[C@@H](N)C[C@H]2N)[C@H](O)[C@@H](N)[C@@H]1O	7.8 µg/mL (≈ 12 µM)	–	–	–	–	–	–	–	–	–	–	–	–	–	–	–	–	–	–	–	–
CCCCCCCCCCCCCCSC[C@H]1O[C@H](O[C@@H]2[C@@H](O)[C@H](O[C@H]3O[C@H](CN)[C@@H](O)C[C@H]3N)[C@@H](N)C[C@H]2N)[C@H](O)[C@@H](N)[C@@H]1O	7.8 µg/mL (≈ 11.5 µM)	–	–	–	–	–	–	–	–	–	–	–	–	–	–	–	–	–	–	–	–
CCCCCCCCSC[C@H]1O[C@H](O[C@@H]2[C@@H](O)[C@H](O[C@H]3O[C@H](CN)[C@@H](O)C[C@H]3N)[C@@H](N)C[C@H]2N)[C@H](O)[C@@H](N)[C@@H]1O	125 µg/mL (≈ 210 µM)	–	–	–	–	–	–	–	–	–	–	–	–	–	–	–	–	–	–	–	–
CCCCCCCCCCSC[C@H]1O[C@H](O[C@@H]2[C@@H](O)[C@H](O[C@H]3O[C@H](CN)[C@@H](O)C[C@H]3N)[C@@H](N)C[C@H]2N)[C@H](O)[C@@H](N)[C@@H]1O	62.5 µg/mL (≈ 100 µM)	–	–	–	–	–	–	–	–	–	–	–	–	–	–	–	–	–	–	–	–
CCCCCCCCSC[C@@H]1O[C@@H](O[C@@H]2[C@@H](O)[C@H](O[C@@H]3O[C@@H](CN)[C@H](O)[C@@H](O)[C@@H]3N)[C@@H](N)C[C@H]2N)[C@@H](O)[C@H](N)[C@H]1O (stereo in doubt)	15.6 µg/mL (≈ 25.5 µM)	Non-toxic	> 125 µg/mL	inactive	inactive	inactive	> 128 µg/mL	> 128 µg/mL	> 128 µg/mL	> 128 µg/mL	> 128 µg/mL	> 125 µg/mL	> 125 µg/mL	inactive	Non-toxic	64 µg/mL (≈ 105 µM)	8 µg/mL (≈ 13.1 µM)	64 µg/mL (≈ 105 µM)	Non-toxic	inactive	MIC (Staphylococcus aureus [5]): 128 µg/mL (≈ 209 µM); MIC (Pseudomonas aeruginosa): 64 µg/mL (≈ 105 µM); MIC (Staphylococcus aureus [8]): 64 µg/mL (≈ 105 µM); MIC (Enterococcus): 128 µg/mL (≈ 209 µM); MIC (Staphylococcus aureus [15]): 128 µg/mL (≈ 209 µM); MIC (Klebsiella pneumoniae): > 128 µg/mL; MIC (Candida albicans [16]): > 125 µg/mL; MIC (Candida albicans [17]): > 125 µg/mL; MIC (Staphylococcus aureus [18]): 128 µg/mL (≈ 209 µM); MIC (Staphylococcus aureus [19]): 64 µg/mL (≈ 105 µM); MIC (Salmonella enterica): > 128 µg/mL; MIC (Candida albicans [20]): > 125 µg/mL; Activity [21]: inactive; MIC (Candida albicans [22]): > 125 µg/mL
CCCCCCCCCCSC[C@@H]1O[C@@H](O[C@@H]2[C@@H](O)[C@H](O[C@@H]3O[C@@H](CN)[C@H](O)[C@@H](O)[C@@H]3N)[C@@H](N)C[C@H]2N)[C@@H](O)[C@H](N)[C@H]1O (stereo in doubt)	≤ 1.95 µg/mL	Non-toxic	125 µg/mL (≈ 195 µM)	inactive	inactive	inactive	> 128 µg/mL	128 µg/mL (≈ 200 µM)	> 128 µg/mL	> 128 µg/mL	> 128 µg/mL	62.5 µg/mL (≈ 97.7 µM)	125 µg/mL (≈ 195 µM)	inactive	Non-toxic	16 µg/mL (≈ 25 µM)	2 µg/mL (≈ 3.13 µM)	8 µg/mL (≈ 12.5 µM)	Non-toxic	inactive	MIC (Staphylococcus aureus [15]): 32 µg/mL (≈ 50 µM); MIC (Klebsiella pneumoniae): > 128 µg/mL; MIC (Candida albicans [16]): 125 µg/mL (≈ 195 µM); MIC (Candida albicans [17]): 125 µg/mL (≈ 195 µM); MIC (Salmonella enterica): > 128 µg/mL; MIC (Candida albicans [20]): 125 µg/mL (≈ 195 µM); Activity [21]: inactive; MIC (Candida albicans [22]): 125 µg/mL (≈ 195 µM)

— ChEMBL document CHEMBL3739331, “Synthesis and Bioactivities of Kanamycin B-Derived Cationic Amphiphiles” (J Med Chem, 2015)
